Assay [1] has as its system MCF-7 breast cancer cell line. Put plainly: MTT cytotoxicity assay, MCF-7. The format is cell-based, human. To be noted: for IC50: Homo sapiens; for Selectivity Index (SI) 48 h: IC50 MCF-10 A / IC50 MCF-7, 48 h; for Selectivity Index (SI) 72 h: IC50 MCF-10 A / IC50 MCF-7, 72 h. In a few lines: (§1)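 Cells came from the Pasteur Institute, Tehran, and were seeded at 5 × 10^4 cells/well. After 24 h, four concentrations of test compound were added in triplicate, with medium-only and 0.5% DMSO controls. Exposure was 48 and 72 h. MTT formazan was dissolved in DMSO and read at 570 nm. IC50 was taken from % inhibition (mean ± SD, n=3). SI = IC50 MCF-10 A / IC50 MCF-7.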
Background: Formazan colour is commonly taken as a measure of viable cells.

Assay [2] deals with healthy human breast epithelial (MCF-10 A) cell line. Put plainly: MTT cytotoxicity assay, MCF-10 A. The format is cell-based. In a few lines:
as §1

A short description of assay [3]: DPPH radical scavenging assay. The conditions noted are these: read-out: DPPH radical scavenging IC50 ± SD; DPPH 0.1 mM in MeOH, 60 min, 517 nm. In a few lines:
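Each test compound was prepared at 1.0 mg/mL in DMSO and mixed 1:1 by volume with 0.1 mM DPPH in MeOH. The mixture was kept in the dark at RT for 60 min. Absorbance was read at 517 nm against a DPPH control. % scavenging = (Abs control − Abs sample)/Abs control × 100.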

Where [4] appears, read: MCF7, 48 h, read-out: IC50 ±SD MCF-7 48 h.
The mark [5] stands for this setting: MCF7, 72 h, read-out: IC50 ±SD MCF-7 72 h.
Setting [6] is: 48 h, read-out: IC50 ±SD MCF-10 A 48 h.
Where [7] appears, read: 72 h, read-out: IC50 ±SD MCF-10 A 72 h.

Where two headings read alike, the source gives them in different places.

As to `NS(=O)(=O)c1ccc(/N=N/c2ccc(O)c(/C=N/c3ccc(O)cc3)c2)cc1` [Compound 3a, 4-((E)-(4-hydroxy-3-((E)-((4-hydroxyphenyl)imino)methyl)phenyl)diazenyl)benzenesulfonamide], the half-maximal inhibitory concentration (IC50) (commonly the concentration that gives 50% inhibition) in assay [1] (setting [4]) is 10.9 ± 0.005 µM; in assay [1] (setting [5]), 9.49 ± 0.012 µM; in assay [2] (setting [6]) it was 11.18 ± 0.012 µM; in assay [2] (setting [7]), 1.98 ± 0.002 µM; in assay [3], 13.2 ± 0.74 µM. Further, the “Selectivity Index (SI) 48 h” value in assay [1] was 1.02. Besides, the “Selectivity Index (SI) 72 h” value in assay [1] amounted to 0.20.

As for `NS(=O)(=O)c1ccc(/N=N/c2ccc(O)c(/C=N/c3ccccc3O)c2)cc1` [Compound 3c, 4-((E)-(4-hydroxy-3-((E)-((2hydroxyphenyl)imino)methyl)phenyl)diazenyl)benzenesulfonamide], the IC50 in assay [1] (setting [4]) is 21.16 ± 0.014 µM; in assay [1] (setting [5]) it was 9.26 ± 0.002 µM; in assay [2] (setting [6]) it was 16.82 ± 0.01 µM; in assay [2] (setting [7]) it was 2.23 ± 0.001 µM; in assay [3] it was 13.6 ± 0.95 µM. Further, in assay [1], the “Selectivity Index (SI) 48 h” value was determined as 0.79. The “Selectivity Index (SI) 72 h” value in assay [1] was determined as 0.24.

`COc1ccc(/N=C/c2cc(/N=N/c3ccc(S(N)(=O)=O)cc3)ccc2O)cc1` [Compound 3f, 4-((E)-(4-hydroxy-3-((E)-((4-methoxyphenyl)imino)methyl)phenyl)diazenyl)benzenesulfonamid]: the half-maximal inhibitory concentration (IC50) in assay [1] (setting [4]) stood at 8.94 ± 0.013 µM; in assay [1] (setting [5]), 7.62 ± 0.018 µM; in assay [2] (setting [6]), 11.01 ± 0.016 µM; in assay [2] (setting [7]) it was 2.67 ± 0.009 µM; in assay [3], 14 ± 1.45 µM. In assay [1], the “Selectivity Index (SI) 48 h” value was determined as 1.23. The “Selectivity Index (SI) 72 h” value in assay [1] was determined as 0.35.

As to `NC(=S)N/N=C/c1cc(/N=N/c2ccc(S(N)(=O)=O)cc2)ccc1O` [Compound 3j, 2-((E)-2-hydroxy-5-((E)-(4-sulfamoylphenyl)diazenyl)benzylidene)hydrazine-1-carbothioamide], the IC50 in assay [1] (setting [4]) worked out at 6.52 ± 0.007 µM; in assay [1] (setting [5]), 5.27 ± 0.006 µM; in assay [2] (setting [6]), 17.43 ± 0.019 µM; in assay [2] (setting [7]), 11.26 ± 0.008 µM; in assay [3], 12.4 ± 0.55 µM. In assay [1], the “Selectivity Index (SI) 48 h” value is recorded as 2.67. For the same compound, the “Selectivity Index (SI) 72 h” value in assay [1] is listed as 2.13.

On to `COc1cccc2c1C(=O)c1c(O)c3c(c(O)c1C2=O)C[C@@](O)(C(=O)CO)C[C@@H]3O[C@H]1C[C@H](N)[C@H](O)[C@H](C)O1` [Doxorubicin, reference compound], for which the IC50 was 3.42 ± 0.1 µM in assay [1] (setting [4]), 0.68 ± 0.1 µM in assay [1] (setting [5]), 13.2 ± 0.1 µM in assay [2] (setting [6]) and 2.85 ± 0.1 µM in assay [2] (setting [7]). Further, the “Selectivity Index (SI) 48 h” value in assay [1] came to 3.86. Besides, the “Selectivity Index (SI) 72 h” value in assay [1] was 4.20.

Take `O=C1O[C@H]([C@@H](O)CO)C(O)=C1O` [ascorbic acid, reference compound]: the IC50 in assay [3] was found to be 13.6 ± 0.38 µM.

The values above are taken from PMC11850876 (Scientific Reports, 2025).
